Only some compounds are listed: those with a hit (about 2.2% of all), similar ones and a draw of the others.
PfGluPho inh: PfG6PD enzyme inhibitors, primary screen, biochemical, fluorescence intensity, uHTS. PfGluPho enzyme, NADPH resazurin-diaphorase fluorescence. 0.78% of 350,000 active. inhibition, % at 20 µM;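 active means inhibition reaching at least a set limit at 20 µM in the primary screen, cut at about 59% in these data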;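 further: 0% = DMSO wells with substrate and 100% = DMSO wells lacking glucose-6-phosphate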
HKDC1 inhibitor: HKDC1 hexokinase inhibitors, primary screen, biochemical, fluorescence, uHTS; Q2TB90; recombinant HKDC1, G6PDH/diaphorase resazurin coupled fluorescence; inhibition, % at 20 µM; 0.16% of 340,000 active; AID 493160, 2011;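 active means inhibition above about 35% when tested at 20 µM, limit read from the data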;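 further: plate controls were DMSO wells with enzyme for no effect and DMSO wells lacking enzyme for full effect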
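Test system: HK5 enzyme. Quantity: 5 µg/mL HK5 final. Reagent: glucose and ATP substrates. Schedule: 90 min reaction incubation at room temperature, dark. Technique: resazurin-to-resorufin fluorescence via G6PDH and diaphorase coupling, 525/613 nm. Control set: DMSO wells with and without enzyme mix.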
Exocytosis inh: LAMP-1 surface exposure blockers, TALL-104 cells – cell-based, flow cytometry, MLPCN library, primary screen | inhibition, % at 10 µM | TALL-104 LAMP-1 surface exposure; cells stimulated with thapsigargin and PMA | AID 651702, 2012 | 0.66% of 360,000 active;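 active means inhibition above about 55%, limit read from the data; inconclusive means no clear call, values can overlap the other calls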
ABHD5 PLIN5 PPI: ABHD5-PLIN5 interaction inhibitors, primary screen, cell lysate, split luciferase complementation, luminescence | Split G. princeps luciferase complementation, 4 h | inhibition, % at 4 µM | 0.78% of 360,000 active | Perilipin-5 (Homo sapiens) + 1-acylglycerol-3-phosphate O-acyltransferase ABHD5 (Homo …;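 active means inhibition above the mean inhibition across every tested compound plus 3 SD, cut at about 22% in these data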;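 further: 0% = DMSO only wells and the 100% control is not disclosed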
Target sequence (Q00G26 whole entry, looked up): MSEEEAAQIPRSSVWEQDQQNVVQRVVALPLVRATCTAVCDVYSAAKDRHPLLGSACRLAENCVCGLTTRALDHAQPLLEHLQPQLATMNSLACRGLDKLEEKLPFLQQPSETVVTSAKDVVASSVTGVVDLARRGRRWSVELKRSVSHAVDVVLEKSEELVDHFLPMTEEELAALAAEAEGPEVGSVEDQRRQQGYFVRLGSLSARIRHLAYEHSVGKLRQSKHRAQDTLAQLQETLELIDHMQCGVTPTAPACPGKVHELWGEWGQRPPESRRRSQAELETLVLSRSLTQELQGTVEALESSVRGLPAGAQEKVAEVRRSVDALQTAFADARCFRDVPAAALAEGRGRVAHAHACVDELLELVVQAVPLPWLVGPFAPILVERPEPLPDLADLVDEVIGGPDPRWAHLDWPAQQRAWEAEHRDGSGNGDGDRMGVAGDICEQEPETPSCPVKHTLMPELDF
Target sequence (Q8WTS1 whole entry, looked up): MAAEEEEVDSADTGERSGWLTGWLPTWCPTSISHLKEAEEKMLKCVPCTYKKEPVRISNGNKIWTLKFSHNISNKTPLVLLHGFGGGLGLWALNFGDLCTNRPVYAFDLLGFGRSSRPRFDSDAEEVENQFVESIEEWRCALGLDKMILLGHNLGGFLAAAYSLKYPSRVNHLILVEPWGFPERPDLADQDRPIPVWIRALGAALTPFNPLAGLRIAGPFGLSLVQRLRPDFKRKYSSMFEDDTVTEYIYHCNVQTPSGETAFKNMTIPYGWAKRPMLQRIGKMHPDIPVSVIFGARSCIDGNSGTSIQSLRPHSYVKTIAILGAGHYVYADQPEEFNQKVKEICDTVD
ABHD5 PLIN5 conf: ABHD5-PLIN5 interaction inhibitors, confirmation, biochemical, luminescence. shares compounds with ABHD5 PLIN5 PPI. inhibition, % at 4 µM. 67% of 2,200 active; in the data active means inhibition above about 23%;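 further: 0% = DMSO vehicle wells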
HNF4 split-luc: HNF4 dimerization inhibitors, counter-screen for ABHD5-PLIN5 interaction inhibitor project, biochemical, split-luciferase complementation, luminescence. 77% of 2,200 active. inhibition, % at 4 µM. shares compounds with ABHD5 PLIN5 PPI. AID 651674, 2012;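 active means mean inhibition across replicate wells exceeding the computed hit threshold, cut at about 13% in these data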;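 further: light from luciferase halves that rejoin when HNF4 fusion proteins dimerize; 0% = DMSO only wells and the 100% control is not given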
Active calls of the source: *.

How did O=[N+]([O-])CC(c1ccccc1)c1c[nH]c2ccccc12 (stereo not given) do in these assays?
PfGluPho inh: 6; HKDC1 inhibitor: -1; Exocytosis inh: -3; ABHD5 PLIN5 PPI: 2

How did CCCCCNC(=O)C(c1ccncc1)n1c(=O)c(-c2ccco2)nc2ccccc21 (stereo not given) do in these assays?
Exocytosis inh: -4; ABHD5 PLIN5 PPI: 58*; ABHD5 PLIN5 conf: 35*; HNF4 split-luc: 15*

Results for O=C(CSc1c2c(nc3cc(Cl)ccc13)CCCC2)NCc1ccco1 ?
PfGluPho inh: 20; HKDC1 inhibitor: 11; Exocytosis inh: 11; ABHD5 PLIN5 PPI: 24*; ABHD5 PLIN5 conf: 42*; HNF4 split-luc: 38*

Results for COc1cc(-c2coc3c(C(=O)NCc4ccc(N(C)C)cc4)cccc23)ccc1O ?
Exocytosis inh: 4; ABHD5 PLIN5 PPI: -8

How did CN(C)c1ccc(/C=C/C(=O)c2ccc3c(c2)OCO3)cc1 do in these assays?
PfGluPho inh: 20; HKDC1 inhibitor: 11; Exocytosis inh: 23; ABHD5 PLIN5 PPI: -1

What do the screens show for `Cc1ccc(NC(=O)c2nc(S(=O)(=O)Cc3ccccc3)ncc2Cl)cc1`?
PfGluPho inh: 28; HKDC1 inhibitor: 4; Exocytosis inh: 33; ABHD5 PLIN5 PPI: 72*; ABHD5 PLIN5 conf: 94*; HNF4 split-luc: 102*

What do the screens show for `CCN(CC(=O)Nc1c(F)cccc1F)C(=O)C1Cc2ccccc2CN1S(=O)(=O)CC` (stereo not given)?
PfGluPho inh: 12; HKDC1 inhibitor: -2; Exocytosis inh: -4; ABHD5 PLIN5 PPI: -5

What do the screens show for `CN(C)c1ccc(S(=O)(=O)N2CCCCC2)cc1NC(=O)COc1ccccc1F`?
PfGluPho inh: 19; HKDC1 inhibitor: 0; Exocytosis inh: -1; ABHD5 PLIN5 PPI: -4

Results for O=C1CCN(S(=O)(=O)c2ccccc2)N1 ?
PfGluPho inh: 9; HKDC1 inhibitor: -8; Exocytosis inh: 6; ABHD5 PLIN5 PPI: 1

What do the screens show for `Cc1cccc(Cn2cc(/C=C/[N+](=O)[O-])c3ccccc32)c1`?
PfGluPho inh: -13; HKDC1 inhibitor: 23; Exocytosis inh: 18; ABHD5 PLIN5 PPI: 25*; ABHD5 PLIN5 conf: 91*; HNF4 split-luc: 86*

Results for O=C1CC(c2ccccc2)CC(=O)C1Sc1ccc(Cl)cc1 (stereo not given) ?
PfGluPho inh: 0; HKDC1 inhibitor: -6; Exocytosis inh: -6; ABHD5 PLIN5 PPI: -1

How did CCOC(=O)c1c(-c2ccc(C)o2)csc1NC(=O)COC(=O)c1ccc(NC(N)=O)cc1 do in these assays?
PfGluPho inh: 35; HKDC1 inhibitor: 1; Exocytosis inh: 6; ABHD5 PLIN5 PPI: 38*; ABHD5 PLIN5 conf: 21; HNF4 split-luc: 44*

Results for CC(C)(C)NC(=O)C(c1ccccc1)n1c(=O)c(-c2ccco2)nc2ccccc21 (stereo not given) ?
Exocytosis inh: 1; ABHD5 PLIN5 PPI: 75*; ABHD5 PLIN5 conf: 77*; HNF4 split-luc: 26*

Results for COc1cccc([C@@H]2CC=C(C(=O)O)[C@H](c3ccccc3F)N2S(=O)(=O)c2ccc(C)cc2)c1 ?
PfGluPho inh: -13; HKDC1 inhibitor: 5; Exocytosis inh: -7; ABHD5 PLIN5 PPI: -1

How did Cc1ccc(/C=N/NC(=O)c2ccc(N(C)S(=O)(=O)c3ccccc3)cc2)cc1 do in these assays?
PfGluPho inh: 17; HKDC1 inhibitor: -3; Exocytosis inh: -17; ABHD5 PLIN5 PPI: -7

How did O=C(C=Cc1ccco1)c1cc(Cl)ccc1O do in these assays?
PfGluPho inh: 19; HKDC1 inhibitor: 15; Exocytosis inh: 2; ABHD5 PLIN5 PPI: 27*; ABHD5 PLIN5 conf: 53*; HNF4 split-luc: 34*

Results for COc1ccc(C(=O)CSc2[nH]c(=O)cc(C(F)(F)F)c2C#N)cc1 ?
PfGluPho inh: -22; HKDC1 inhibitor: 1; Exocytosis inh: 3; ABHD5 PLIN5 PPI: 1

How did COC(=O)[C@@]1(Cc2ccccc2)C=C[C@@H](C)N1C(C)=O do in these assays?
PfGluPho inh: 0; HKDC1 inhibitor: -7; Exocytosis inh: 48; ABHD5 PLIN5 PPI: 4

Results for Cc1ccc(C(=O)OCC(=O)NCc2cccs2)cc1S(=O)(=O)N1CCOCC1 ?
PfGluPho inh: 0; HKDC1 inhibitor: -6; Exocytosis inh: -3; ABHD5 PLIN5 PPI: -1

What do the screens show for `Cc1ccc(C2CC(c3ccccc3)=NN2C(=S)Nc2ccccc2)o1` (stereo not given)?
PfGluPho inh: 22; HKDC1 inhibitor: 10; Exocytosis inh: 97*; ABHD5 PLIN5 PPI: 42*; ABHD5 PLIN5 conf: 5; HNF4 split-luc: 3

How did CC(C)C(=O)N1CCN(c2ccccc2NC(=O)c2ccc3c(c2)OCCO3)CC1 do in these assays?
PfGluPho inh: -27; HKDC1 inhibitor: 1; Exocytosis inh: -3; ABHD5 PLIN5 PPI: 6

What do the screens show for `Cc1cccnc1NC(=O)CCc1nnc2ccc(NCc3ccco3)nn12`?
PfGluPho inh: -9; HKDC1 inhibitor: 11; Exocytosis inh: 0; ABHD5 PLIN5 PPI: 32*; ABHD5 PLIN5 conf: 11; HNF4 split-luc: 6

What do the screens show for `Cc1cc(Cl)ccc1-c1nc(NCc2ccccc2)nc2ccsc12`?
Exocytosis inh: 13; ABHD5 PLIN5 PPI: -13

How did O=C1Cc2ccccc2Sc2ccccc21 do in these assays?
PfGluPho inh: -4; HKDC1 inhibitor: -1; Exocytosis inh: 1; ABHD5 PLIN5 PPI: 39*; ABHD5 PLIN5 conf: -1; HNF4 split-luc: 12*

What do the screens show for `Cc1cccc(COc2ccc(/C=N/NC(=O)c3nnn(-c4nonc4N)c3COc3ccc(F)cc3)cc2)c1`?
PfGluPho inh: 0; HKDC1 inhibitor: -6; Exocytosis inh: -3; ABHD5 PLIN5 PPI: 3

What do the screens show for `Cc1ccc(/C=N/N2CCN(C3c4ccccc4-c4ccccc43)CC2)o1`?
PfGluPho inh: 24; HKDC1 inhibitor: 4; Exocytosis inh: 9; ABHD5 PLIN5 PPI: 26*; ABHD5 PLIN5 conf: 8; HNF4 split-luc: 13*

How did COc1ccccc1/C=C/C1(C(=O)NC2CCCC2)CC(=O)N1c1ccccc1 (stereo not given) do in these assays?
PfGluPho inh: 8; HKDC1 inhibitor: -6; Exocytosis inh: 1; ABHD5 PLIN5 PPI: -1

What do the screens show for `COc1ccc(C2=CC(=O)N(Nc3ccccc3)C2=O)cc1`?
PfGluPho inh: 14; HKDC1 inhibitor: 2; Exocytosis inh: 3; ABHD5 PLIN5 PPI: 88*; ABHD5 PLIN5 conf: 86*; HNF4 split-luc: 88*

What do the screens show for `O=c1[nH][nH]c2c1[C@H](c1ccc(F)cc1)O[C@H](C1CCCCC1)C2`?
Exocytosis inh: 5; ABHD5 PLIN5 PPI: 28*; ABHD5 PLIN5 conf: 9; HNF4 split-luc: 26*
